# Assay results collected from several papers.
# Protocols differ between the studies behind these lines.
# Target: Ephrin type-B receptor 4 (EPHB4, Homo sapiens, UniProt P54760)
# Sequence (P54760 16-987, as in one of the studies): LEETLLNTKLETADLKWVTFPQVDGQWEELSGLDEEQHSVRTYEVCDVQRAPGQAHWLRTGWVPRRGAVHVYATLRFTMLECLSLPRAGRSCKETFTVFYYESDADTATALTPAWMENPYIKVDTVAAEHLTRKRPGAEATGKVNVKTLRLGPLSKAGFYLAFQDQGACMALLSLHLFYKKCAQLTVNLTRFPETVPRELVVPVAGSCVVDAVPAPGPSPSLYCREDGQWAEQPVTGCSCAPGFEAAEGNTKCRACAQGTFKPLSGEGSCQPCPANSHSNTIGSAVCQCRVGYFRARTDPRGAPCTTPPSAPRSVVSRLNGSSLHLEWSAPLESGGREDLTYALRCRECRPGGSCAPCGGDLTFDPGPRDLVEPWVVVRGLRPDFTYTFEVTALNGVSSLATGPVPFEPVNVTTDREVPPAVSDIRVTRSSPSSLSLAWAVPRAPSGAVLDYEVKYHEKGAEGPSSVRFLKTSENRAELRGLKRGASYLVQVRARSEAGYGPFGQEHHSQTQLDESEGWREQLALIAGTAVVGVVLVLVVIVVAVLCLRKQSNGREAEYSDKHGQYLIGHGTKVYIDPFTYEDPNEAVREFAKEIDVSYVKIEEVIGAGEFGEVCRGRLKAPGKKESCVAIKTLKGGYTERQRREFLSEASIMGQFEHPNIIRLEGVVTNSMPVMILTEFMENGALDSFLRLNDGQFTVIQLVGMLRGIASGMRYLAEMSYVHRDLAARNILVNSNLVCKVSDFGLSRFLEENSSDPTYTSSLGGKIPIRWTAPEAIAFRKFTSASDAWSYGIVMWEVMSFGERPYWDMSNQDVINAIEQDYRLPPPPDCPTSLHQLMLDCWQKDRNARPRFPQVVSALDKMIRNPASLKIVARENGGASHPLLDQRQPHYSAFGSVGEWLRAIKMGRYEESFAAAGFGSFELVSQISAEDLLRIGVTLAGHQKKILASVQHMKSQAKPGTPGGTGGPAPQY
Structure (SMILES),observed,method,concentration,remaining binding [%]
C[C@@H]1CCN(c2nccc(-c3cnn4ncccc34)n2)C1,binding,,1 µM,100
Cc1cnc(Nc2ccc(C(=O)N3CCC(N4CCCC4)CC3)cc2)nc1-c1cc2ccccc2s1,binding,competition with immobilised ligand,1 µM,27
C[C@@H](c1ccc(-n2cnc3c(N)ncnc32)cc1)N1CCc2nn(C)c(Cc3ccccc3)c2C1=O,binding,competition with immobilised ligand,0.1 µM,95
CNC(=O)[C@@H]1CC[C@@H](n2c(-c3ccc4cnccc4c3)nc3ccc(C(=O)NCc4cccc(C(N)=O)c4)cc32)C1,binding,competition with immobilised ligand,1 µM,100
C[C@H](c1ccc(F)cc1)N(Cc1cccc(C(=O)O)c1)C(=O)c1cnc2ccccc2c1,cell-free assay,competition with immobilised ligand,1 µM,100
COc1cnc(Nc2cccc(S(N)(=O)=O)c2)nc1N1CCN(c2ccccc2)C(=O)C1,binding,competition with immobilised ligand,1 µM,100
CC1=C(C#N)C(c2ccc3c(c2)c(NC(=O)c2ccccc2C)nn3C)C(C#N)=C(C)N1,cell-free assay,competition with immobilised ligand,1 µM,97
C=CC(=O)N1CCC(C(=O)NCC(=O)N2CCN(c3nc(-c4cnc(N)nc4C(F)F)nc(N4CCOCC4)n3)CC2)CC1,binding,competition with immobilised ligand,1 µM,100
O=C(Nc1c[nH]nc1C(=O)NC1CCNCC1)c1cc(F)cc(F)c1,binding,competition with immobilised ligand,1 µM,100
CCOC(=O)c1cc2cc(-c3cc(C(=O)NCc4ccc(C(=O)O)cc4)nn3C)ccc2[nH]1,cell-free assay,competition with immobilised ligand,0.1 µM,99
c1cnn2ncc(-c3ccnc(N4CCC45COC5)n3)c2c1,binding,,1 µM,92
COc1ncc2cc3ccccc3nc2c1C#N,cell-free assay,competition with immobilised ligand,5 µM,100
O=C(c1ccc(Nc2ncc(Cl)c(-c3ccc(Cl)s3)n2)cc1)N1CCC(N2CCCC2)CC1,binding,competition with immobilised ligand,1 µM,67
CN(c1nccc(-c2cnn3ncccc23)n1)C1CC1,binding,,1 µM,100
C[C@@H]1CN(c2cc(-c3n[nH]c4ccc(OC5(C)CC5)cc34)ncn2)C[C@H](C)O1,cell-free assay,competition with immobilised ligand,0.1 µM,79
CN(CCCC(F)(F)F)c1nccc(-c2cnn3ncccc23)n1,binding,,1 µM,93
Cc1cc(C)c(-n2ccn3nc(-c4cccnc4)cc23)cc1NC(=O)c1cc(C#N)cc(S(F)(F)(F)(F)F)c1,cell-free assay,competition with immobilised ligand,0.1 µM,99.6
CN(C)c1nccc(-c2cnc3ncccn23)n1,binding,,1 µM,100
O=C(NCCCN1CCOCC1)c1ccc(Nc2nccc(-c3cc4ccccc4s3)n2)cc1,binding,competition with immobilised ligand,1 µM,78
Cc1noc([C@H]2C[C@@H](c3ccc(C(F)(F)F)cc3)CN(C(=O)N3CCS(=O)(=O)C3)C2)n1,cell-free assay,competition with immobilised ligand,1 µM,100
COc1ccnn2ncc(-c3ccnc(N(C)C)n3)c12,binding,,1 µM,86
